Test results as given in ChEMBL document CHEMBL4610021, “Synthesis and immunostimulatory activity of sugar-conjugated TLR7 ligands” (Bioorg Med Chem Lett, 2020).
pEC50: −log10 of the molar value.

Assays:
Assay type in all cases: cell-based
[1] = molecular target: T1, Toll-like receptor 7 (Mus musculus) (UniProt P58681); assay: Agonist activity at TLR7 in mouse RAW264.7 cells assessed as immunostimulatory activity by measuring increase in TNFalpha secretion incubated for 18 hrs by ELISA relative to 1V209
T1 sequence (whole entry): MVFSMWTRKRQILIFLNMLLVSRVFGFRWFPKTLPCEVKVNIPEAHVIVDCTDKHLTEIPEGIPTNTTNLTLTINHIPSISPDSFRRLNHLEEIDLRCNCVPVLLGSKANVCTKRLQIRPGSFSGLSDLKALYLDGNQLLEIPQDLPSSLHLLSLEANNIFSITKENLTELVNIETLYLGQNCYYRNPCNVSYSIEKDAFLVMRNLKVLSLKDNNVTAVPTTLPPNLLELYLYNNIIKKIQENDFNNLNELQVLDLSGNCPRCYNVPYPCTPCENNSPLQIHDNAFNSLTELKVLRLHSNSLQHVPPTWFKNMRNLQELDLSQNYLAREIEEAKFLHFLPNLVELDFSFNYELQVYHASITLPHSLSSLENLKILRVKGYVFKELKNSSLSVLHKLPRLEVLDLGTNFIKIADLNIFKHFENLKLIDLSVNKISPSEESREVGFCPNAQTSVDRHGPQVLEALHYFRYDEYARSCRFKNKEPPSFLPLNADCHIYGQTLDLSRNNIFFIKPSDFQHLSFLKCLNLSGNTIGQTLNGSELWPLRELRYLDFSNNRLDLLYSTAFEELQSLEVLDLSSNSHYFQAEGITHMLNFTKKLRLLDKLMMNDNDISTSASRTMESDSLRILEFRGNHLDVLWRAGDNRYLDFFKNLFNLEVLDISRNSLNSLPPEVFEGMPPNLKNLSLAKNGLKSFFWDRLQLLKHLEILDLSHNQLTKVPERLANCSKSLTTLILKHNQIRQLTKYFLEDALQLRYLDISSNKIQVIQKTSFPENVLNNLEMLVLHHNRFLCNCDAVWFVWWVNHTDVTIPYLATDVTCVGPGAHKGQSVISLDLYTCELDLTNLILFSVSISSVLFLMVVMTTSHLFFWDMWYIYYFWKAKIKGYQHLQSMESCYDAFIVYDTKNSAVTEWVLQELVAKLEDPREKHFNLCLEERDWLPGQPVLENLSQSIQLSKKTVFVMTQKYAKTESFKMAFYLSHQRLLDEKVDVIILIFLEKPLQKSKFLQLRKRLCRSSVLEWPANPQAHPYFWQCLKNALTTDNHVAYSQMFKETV
In short: (§1)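 Murine RAW264.7 macrophages plated at 1×10^4 cells/well, incubated 18 h with serially diluted compound; 0.25% DMSO vehicle. TNF-α in culture supernatant measured by ELISA. EC50 calculated by curve fitting; Emax as % of unconjugated reference ligand. Means ± SD of triplicate, representative of three independent experiments.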

[2] = molecular target: T1, Toll-like receptor 7 (Mus musculus); assay: Agonist activity at TLR7 in mouse BMDC cells assessed as immunostimulatory activity by measuring increase in IL6 secretion incubated for 18 hrs by ELISA relative to 1V209
In short: (§2)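 Primary murine bone marrow-derived dendritic cells plated at 1×10^5 cells/well and exposed to serially diluted compound; 0.25% DMSO vehicle. IL-6 in supernatant measured by ELISA. EC50 calculated by curve fitting; Emax expressed as % relative to the unconjugated reference ligand. Means ± SD of triplicate, representative of three independent experiments.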

Toll-like receptor 7 [3] = molecular target: T2, Toll-like receptor 7 (Mus musculus, UniProt P58681); assay: Agonist activity at TLR7 in mouse BMDC cells assessed as immunostimulatory activity by measuring increase in IL6 secretion incubated for 18 hrs by ELISA; in short: as §2
T2 sequence (P58681 whole entry): T1 sequence (whole entry)

Toll-like receptor 7 [4] = molecular target: T2, Toll-like receptor 7; assay: Agonist activity at TLR7 in mouse RAW264.7 cells assessed as immunostimulatory activity by measuring increase in TNFalpha secretion incubated for 18 hrs by ELISA; in short: as §1
Toll-like receptor 7 [5] = molecular target: T2, Toll-like receptor 7; assay: Agonist activity at TLR7 in mouse RAW264.7 cells assessed as immunostimulatory activity by measuring increase in TNFalpha secretion incubated for 6 hrs in absence of actin polymerization inhibitor cytochalasin D by ELISA
In short: (§3)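 RAW264.7 cells seeded at 1.5×10^4 cells/well, pre-incubated with or without 1 μM cytochalasin D, then exposed 6 h to serially diluted compound. TNF-α and IL-6 in supernatants determined by ELISA. Means ± SD of triplicate, representative of three independent experiments.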

Toll-like receptor 7 [6] = molecular target: T2, Toll-like receptor 7; assay: Agonist activity at TLR7 in mouse RAW264.7 cells assessed as immunostimulatory activity by measuring increase in TNFalpha secretion preincubated with actin polymerization inhibitor cytochalasin D followed by incubation with compound for 6 hrs by ELISA; in short: as §3
[7] = molecular target: T3, Toll-like receptor 7 (Homo sapiens) (UniProt Q9NYK1); assay: Agonist activity at TLR7 in human PBMC cells assessed as immunostimulatory activity by measuring fold increase in TNFalpha secretion at 10 uM incubated for 18 hrs by ELISA relative to 1V209
T3 sequence (whole entry): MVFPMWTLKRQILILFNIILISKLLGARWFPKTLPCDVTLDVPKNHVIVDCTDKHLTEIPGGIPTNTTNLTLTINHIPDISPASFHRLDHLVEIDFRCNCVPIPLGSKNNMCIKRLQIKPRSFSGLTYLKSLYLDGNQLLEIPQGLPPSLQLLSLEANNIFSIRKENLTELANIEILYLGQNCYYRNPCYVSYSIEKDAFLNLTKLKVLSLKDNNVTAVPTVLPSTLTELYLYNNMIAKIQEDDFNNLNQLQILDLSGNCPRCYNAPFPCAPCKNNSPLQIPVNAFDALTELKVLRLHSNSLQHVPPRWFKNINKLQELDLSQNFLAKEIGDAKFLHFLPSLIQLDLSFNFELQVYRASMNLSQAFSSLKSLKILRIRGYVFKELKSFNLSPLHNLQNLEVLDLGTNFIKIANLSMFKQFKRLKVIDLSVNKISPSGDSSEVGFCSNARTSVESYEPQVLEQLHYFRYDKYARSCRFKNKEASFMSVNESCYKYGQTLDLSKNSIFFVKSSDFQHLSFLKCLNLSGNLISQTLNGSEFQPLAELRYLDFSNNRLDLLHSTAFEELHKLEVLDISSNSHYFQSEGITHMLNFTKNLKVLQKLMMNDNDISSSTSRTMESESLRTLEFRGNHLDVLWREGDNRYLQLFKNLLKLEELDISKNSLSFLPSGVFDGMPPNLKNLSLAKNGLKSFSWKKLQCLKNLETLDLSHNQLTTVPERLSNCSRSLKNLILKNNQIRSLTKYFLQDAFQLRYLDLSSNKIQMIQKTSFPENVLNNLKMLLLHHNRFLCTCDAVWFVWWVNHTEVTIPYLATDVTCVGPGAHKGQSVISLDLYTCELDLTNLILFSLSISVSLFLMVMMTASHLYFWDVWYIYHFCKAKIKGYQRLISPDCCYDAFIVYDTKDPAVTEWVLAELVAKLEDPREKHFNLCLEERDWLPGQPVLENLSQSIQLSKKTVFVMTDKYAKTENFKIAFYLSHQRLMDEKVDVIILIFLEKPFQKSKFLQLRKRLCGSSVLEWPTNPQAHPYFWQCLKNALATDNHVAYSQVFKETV
In short: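 Human PBMC plated at 2×10^5 cells/well, exposed 18 h to 10 μM compound; 0.25% DMSO vehicle control. Cytokine in culture supernatant quantified by ELISA. Means ± SD of triplicate, representative of three independent experiments; one-way ANOVA with Dunnett's multiple comparisons test.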

SMILES	Emax [1] [%]	Emax [2] [%]	pEC50 (Toll-like receptor 7 [3])	pEC50 (Toll-like receptor 7 [4])	pEC50 (Toll-like receptor 7 [5])	pEC50 (Toll-like receptor 7 [6])	fold change (FC) [7]
COCCOc1nc(N)c2nc(O)n(Cc3ccc(C(=O)NC4O[C@H](CO)[C@@H](O)[C@H](O)[C@H]4O)cc3)c2n1 (stereo partly specified)	87	118	6.70	6.64	6.31	6.04	
COCCOc1nc(N)c2[nH]c(=O)n(Cc3ccc(C(=O)O)cc3)c2n1	100	100	6.36	6.60	5.67	5.68	
COCCOc1nc(N)c2nc(O)n(Cc3ccc(C(=O)N[C@H]4C(O)O[C@H](CO)[C@H](O)[C@@H]4O)cc3)c2n1 (stereo partly specified)	83	139	6.68	6.82			
COCCOc1nc(N)c2nc(O)n(Cc3ccc(C(=O)NC4O[C@H](CO)[C@@H](O)[C@H](O)[C@@H]4O)cc3)c2n1 (stereo partly specified)	121	116	6.52	6.60			
COCCOc1nc(N)c2nc(O)n(Cc3ccc(C(=O)N[C@H]4C(O)O[C@H](CO)[C@@H](O)[C@@H]4O)cc3)c2n1 (stereo partly specified)	103	139	6.62	6.63			2
COCCOc1nc(N)c2nc(O)n(Cc3ccc(C(=O)NC4O[C@H](CO)[C@H](O)[C@H](O)[C@H]4O)cc3)c2n1 (stereo partly specified)	115	118	6.59	6.50			

Stronger by pEC50 (Toll-like receptor 7 [3]), values ahead:

Emax [1] [%]	Emax [2] [%]	pEC50 (Toll-like receptor 7 [3])	pEC50 (Toll-like receptor 7 [4])	pEC50 (Toll-like receptor 7 [5])	pEC50 (Toll-like receptor 7 [6])	fold change (FC) [7]	SMILES
177	142	6.96	7.10				COCCOc1nc(N)c2nc(O)n(Cc3ccc(C(=O)NC4O[C@H](CO)[C@@H](O[C@@H]5O[C@H](CO)[C@H](O)[C@H](O)[C@H]5O)[C@H](O)[C@H]4O)cc3)c2n1 (stereo partly specified)
97	130	6.97	6.88				COCCOc1nc(N)c2nc(O)n(Cc3ccc(C(=O)NC[C@H]4O[C@@H]5O[C@H]6[C@H](O)[C@@H](O)[C@@H](O[C@H]7[C@H](O)[C@@H](O)[C@@H](O[C@H]8[C@H](O)[C@@H](O)[C@@H](O[C@H]9[C@H](O)[C@@H](O)[C@@H](O[C@H]%10[C@H](O)[C@@H](O)[C@@H](O[C@H]%11[C@H](O)[C@@H](O)[C@@H](O[C@H]%12[C@H](O)[C@@H](O)[C@@H](O[C@H]4[C@H](O)[C@H]5O)O[C@@H]%12CO)O[C@@H]%11CO)O[C@@H]%10CO)O[C@@H]9CO)O[C@@H]8CO)O[C@@H]7CO)O[C@@H]6CO)cc3)c2n1
113	109	7.25	6.97				COCCOc1nc(N)c2nc(O)n(Cc3ccc(C(=O)N[C@H]4[C@H](O)[C@H]5O[C@H]6[C@H](O)[C@@H](O)[C@@H](O[C@H]7[C@H](O)[C@@H](O)[C@@H](O[C@H]8[C@H](O)[C@@H](O)[C@@H](O[C@H]9[C@H](O)[C@@H](O)[C@@H](O[C@H]%10[C@H](O)[C@@H](O)[C@@H](O[C@H]%11[C@H](O)[C@@H](O)[C@@H](O[C@H]%12[C@H](O)[C@@H](O)[C@@H](O[C@@H]4[C@@H](CO)O5)O[C@@H]%12CO)O[C@@H]%11CO)O[C@@H]%10CO)O[C@@H]9CO)O[C@@H]8CO)O[C@@H]7CO)O[C@@H]6CO)cc3)c2n1
157	159	7.00	6.87	6.56	6.23	2	COCCOc1nc(N)c2nc(O)n(Cc3ccc(C(=O)NC4O[C@H](CO)[C@@H](O[C@H]5O[C@H](CO)[C@@H](O)[C@H](O)[C@H]5O)[C@H](O)[C@H]4O)cc3)c2n1 (stereo partly specified)
135	127	6.82	6.54				COCCOc1nc(N)c2nc(O)n(Cc3ccc(C(=O)NC[C@H]4O[C@@H]5O[C@H]6[C@H](O)[C@@H](O)[C@@H](O[C@H]7[C@H](O)[C@@H](O)[C@@H](O[C@H]8[C@H](O)[C@@H](O)[C@@H](O[C@H]9[C@H](O)[C@@H](O)[C@@H](O[C@H]%10[C@H](O)[C@@H](O)[C@@H](O[C@H]%11[C@H](O)[C@@H](O)[C@@H](O[C@H]4[C@H](O)[C@H]5O)O[C@@H]%11CO)O[C@@H]%10CO)O[C@@H]9CO)O[C@@H]8CO)O[C@@H]7CO)O[C@@H]6CO)cc3)c2n1
126	127	7.15	6.89				COCCOc1nc(N)c2nc(O)n(Cc3ccc(C(=O)NC[C@H]4O[C@@H]5O[C@H]6[C@H](O)[C@@H](O)[C@@H](O[C@H]7[C@H](O)[C@@H](O)[C@@H](O[C@H]8[C@H](O)[C@@H](O)[C@@H](O[C@H]9[C@H](O)[C@@H](O)[C@@H](O[C@H]%10[C@H](O)[C@@H](O)[C@@H](O[C@H]4[C@H](O)[C@H]5O)O[C@@H]%10CO)O[C@@H]9CO)O[C@@H]8CO)O[C@@H]7CO)O[C@@H]6CO)cc3)c2n1
